Experimental data from different studies.
Effect on: metabolic stability
Species: human

Structure (SMILES) | system | conditions | endpoint | result
CC(C)(C)OC(=O)N1CCC(Oc2ccc3c(=O)c4c(Cl)cc(F)cc4[nH]c3c2)CC1 | liver microsomes | 1 µM, pH 7.4 | microsomal CLint | 7.13 µL/min/mg
C[C@]1(O)CCCN(c2nc(Nc3ccc(S(=O)(=O)N[C@H]4CC[C@H](CN5CCN(c6ccc(C7CCC(=O)NC7=O)cc6F)CC5)CC4)cc3F)ncc2C(F)(F)F)C1 (stereo partly drawn) | liver microsomes | 1 µM | scaled CLint | < 14 mL/min/kg
O=c1c2c([nH]c3cc(OCc4ccc(OC(F)(F)F)cc4)ccc13)CCCC2 | liver microsomes | 1 µM, pH 7.4 | microsomal CLint | 36.5 µL/min/mg
O=C(NCc1nc(-c2ccc(C(F)(F)F)cc2)cs1)[C@H]1CCCN(C(=O)CO[C@H]2CCCNC2)C1 | liver microsomes | 0.5 µM | microsomal CLint | 13 µL/min/mg
C=CCn1c(=O)c2cnc(Nc3ccc(N4CCN(C)CC4)cc3)nc2n1-c1cccc(C(C)(C)O)n1 | liver microsomes | – | scaled CLint | 77 mL/min/kg
COCC(=O)N1CCC[C@H](C(=O)NCc2nc(-c3ccc(OC(F)(F)F)cc3)cs2)C1 | liver microsomes | 0.5 µM | microsomal CLint | 37 µL/min/mg
O=c1c2ccc(OCc3ccc(C(F)(F)F)cc3)cc2[nH]c2cc(Cl)cc(F)c12 | liver microsomes | 1 µM, pH 7.4 | microsomal CLint | 6.71 µL/min/mg
N[C@H](COCC(=O)N1CCC[C@H](C(=O)NCc2nc(-c3ccc(C(F)(F)F)cc3)cs2)C1)c1ccccc1 | liver microsomes | 0.5 µM | microsomal CLint | 80 µL/min/mg
Cc1cc(S(=O)(=O)N[C@H]2CC[C@H](CN3CCN(c4cccc(NC5CCC(=O)NC5=O)c4)CC3)CC2)ccc1Nc1ncc(C(F)(F)F)c(N2CCC[C@](C)(O)C2)n1 (stereo partly drawn) | liver microsomes | 1 µM | scaled CLint | < 14 mL/min/kg
CC(C)(N)COCC(=O)N1CCC[C@H](C(=O)NCc2nc(-c3ccc(C(F)(F)F)cc3)cs2)C1 | liver microsomes | 0.5 µM | microsomal CLint | < 3 µL/min/mg
O=c1c2c([nH]c3cc(Oc4cccc(OC(F)(F)F)c4)ccc13)CCCC2 | liver microsomes | 1 µM, pH 7.4 | microsomal CLint | 1.66 µL/min/mg
CCOCC(=O)N1C2CCC(C(=O)NCc3nc(-c4ccc(C#N)cc4)cs3)C1CC2 (stereo not drawn) | liver microsomes | 0.5 µM | microsomal CLint | 42 µL/min/mg
C[C@H](O)c1ccc(NS(=O)(=O)c2ccc(OCC3CCC3)c(Cl)c2)c2nn(C)cc12 | hepatocytes | 1 µM | hepatocyte CLint | 167 µL/min/10⁶ cells
CNS(=O)(=O)c1ccc(Nc2ncc3cc(Cl)c(=O)n(C4CCCC4)c3n2)c(C)c1 | liver microsomes | 1 µM | scaled CLint | 100 mL/min/kg
CCOCC(=O)N1CCC[C@H](C(=O)NCc2nc(-c3ccc(C)nc3)cs2)C1 | liver microsomes | 0.5 µM | scaled CLint | 11 mL/min/kg
CCCN(CCC)CCCOc1ccc2c(=O)c3c([nH]c2c1)CCCC3 | liver microsomes | 1 µM, pH 7.4 | microsomal CLint | 37.1 µL/min/mg
Cc1cc(S(=O)(=O)NC2CC(N3CCN(CC4CCN(c5ccc(NC6CCC(=O)NC6=O)cc5C)CC4)CC3)C2)ccc1Nc1ncc(C(F)(F)F)c(N2CCC[C@](C)(O)C2)n1 (stereo partly drawn) | liver microsomes | 1 µM | scaled CLint | 15 mL/min/kg
O=c1c2ccc(OCc3ccc(OC(F)(F)F)cc3)cc2[nH]c2cc(Cl)cc(F)c12 | liver microsomes | 1 µM, pH 7.4 | microsomal CLint | 14.9 µL/min/mg
CNc1ccc(C(N)=O)cn1 | hepatocytes | 1 µM, pH 7.4 | hepatocyte CLint | 3 µL/min/10⁶ cells
Cc1cc(S(=O)(=O)N[C@]2(C)C[C@@H](N3CCN(CC4CCN(c5ccc6c(c5F)n(C)c(=O)n6C5CCC(=O)NC5=O)CC4)CC3)C2)ccc1Nc1ncc(C(F)(F)F)c(N2CCC[C@](C)(O)C2)n1 (stereo partly drawn) | liver microsomes | 1 µM | scaled CLint | 120 mL/min/kg
O=c1c2ccc(OC3CCNCC3)cc2[nH]c2cc(F)cc(Cl)c12 | liver microsomes | 1 µM, pH 7.4 | microsomal CLint | 13.9 µL/min/mg
CNS(=O)(=O)c1ccc(Nc2ncc(C(F)(F)F)c([C@H]3CC[C@](C)(O)CC3)n2)c(C)c1 | liver microsomes | 1 µM | scaled CLint | < 14 mL/min/kg
CCCN(CCC)CCNc1ccc2c(=O)c3c([nH]c2c1)CCCC3 | liver microsomes | 1 µM, pH 7.4 | microsomal CLint | 21.4 µL/min/mg
Cc1cc(S(=O)(=O)N[C@H]2C[C@H](CN3CCN(c4ccc(C5CCC(=O)NC5=O)c(Cl)c4)CC3)C2)ccc1Nc1ncc(C(F)(F)F)c(N2CCC[C@](C)(O)C2)n1 (stereo partly drawn) | liver microsomes | 1 µM | scaled CLint | 21 mL/min/kg
COCC(=O)N1CCC[C@H](C(=O)NCc2nc(-c3ccccc3)cs2)C1 | liver microsomes | 0.5 µM | microsomal CLint | < 7 µL/min/mg
Cc1cc(S(=O)(=O)NC2CC(N3CCN(CC4CCN(c5cccc6c5n(C)c(=O)n6C5CCC(=O)NC5=O)CC4)CC3)C2)ccc1Nc1ncc(C(F)(F)F)c(N2CCC[C@](C)(O)C2)n1 (stereo partly drawn) | liver microsomes | 1 µM | scaled CLint | < 14 mL/min/kg
C[C@H]1[C@@H](C(=O)NCc2nc(-c3ccc(C#N)cc3)cs2)CCCN1C(=O)[C@H]1CCO1 | liver microsomes | 0.5 µM | microsomal CLint | 131 µL/min/mg
